The text below walks through data of publication PMC9894006 (Journal of Insect Science, 2023).

pKi: −log10 of the molar value. Where “and” joins values, the source holds several entries; their conditions need not be identical. Equal entries are not always repeated. A value given as a limit tells only on which side of the number the result lay.

Assay [1] concerns the target T1, recombinant BodoOBP10 (Bradysia odoriphaga, UniProt A0A2S0X9G4).
T1 sequence (A0A2S0X9G4 20-144): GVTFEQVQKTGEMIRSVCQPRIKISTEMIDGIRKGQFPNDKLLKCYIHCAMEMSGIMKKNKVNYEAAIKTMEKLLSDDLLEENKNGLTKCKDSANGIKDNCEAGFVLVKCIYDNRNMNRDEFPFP
The assay is described as follows: Binding curve of the fluorescence reporter 1-NPN. In outline: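 Recombinant BodoOBP10 was expressed in E. coli BL21(DE3) from pBM30 with 0.5 mM IPTG for 12 h at 28°C. Inclusion bodies were solubilised in 50 mM Tris pH 6.8 with 0.2% Triton X-100 and 6 M guanidine HCl. Protein was Ni-affinity purified and the His tag removed by enterokinase. Protein stock was 2 µM in 20 mM Tris-HCl pH 7.4; 1-NPN stock was 1 mM in methanol. Ex 337 nm, em 350–500 nm, 10-nm slit; triplicate means.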

The next assay deals with B. odoriphaga females. Conditions: ref Yang et al. 2019; cited from earlier work.
In assay [2] the target is T1, recombinant BodoOBP10. Kind of assay: Competitive fluorescence binding assay with 1-NPN as reporter. The conditions noted are these: competitive dissociation constant from IC50, 1-NPN reporter. The essentials:
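Refolded, Ni-purified, tag-cleaved BodoOBP10 (2 µM stock, 20 mM Tris-HCl pH 7.4) was titrated with test compounds (1 mM methanol stocks) displacing the 1-NPN reporter. Ex 337 nm, em 350–500 nm. IC50 is the ligand concentration halving initial fluorescence. Ki = [IC50]/(1 + [1-NPN]/K1-NPN), using free 1-NPN and the protein/1-NPN dissociation constant. Triplicate means.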

Assay [3] has as its system antennae of B. odoriphaga adult females. The assay is described as follows: Electroantennogram. Conditions: odorant at 10 μg/μL, adult females 12 h after emergence. On the set-up: species or system Bradysia odoriphaga. The essentials: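 30 nL of 6 μg/μL dsOBP10 or dsGFP was injected into one-day-old pupal abdomens; knockdown was checked by RT-qPCR in triplicate. Antennae of females 12 h post-emergence were detached, base on reference and tip on recording glass electrodes. Stimulus was 10 μl of a 10 μg/μL sulfur volatile on filter paper, pipetted after 10 s. Hexane control was given before and after. Ten replicates; one-way ANOVA with Tukey, means ± SE.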

In assay [4] the test system is antennae of adult B. odoriphaga. The conditions noted are these: ref Yang et al. 2019; cited from earlier work.
For another assay, the system named is male B. odoriphaga. Conditions: ref Li et al. 2008; cited from earlier work.

Consider `c1ccc(Nc2cccc3ccccc23)cc1` [1-NPN, N-phenyl-1-naphthylamine], for which the pKi on recombinant BodoOBP10 [1] was 6.11.
Take `C=CCSSCC=C` [Diallyl disulfide]: the female oviposition entry in the assay on B. odoriphaga females is reported as “stimulate female oviposition”. The negative-log Ki (pKi) on recombinant BodoOBP10 [2] is 5.10 and > 5.00. Moreover, the results for the “EAG response in dsOBP10-injected insects compared with control (dsGFP-injected)” value in assay [3] and in assay [3] (listed as diallyl disulﬁde) were “significantly reduced” and “reduced”, respectively. The “EAG responses / antennal preference of B. odoriphaga adults” value in assay [4] was “stimulate the EAG responses”.
Consider `CCCCCCCCCCCCCCCCC` [n- Heptadecane, n-Heptadecane], for which, in the assay with male B. odoriphaga, the “behavioral responses in male B. odoriphaga” value is listed as “can lead to behavioral responses”. Also, the pKi at recombinant BodoOBP10 [2] was below 4.30.
